From ChEMBL document CHEMBL5620421, “2,6-Disubstituted 7-(naphthalen-2-ylmethyl)-7H-purines as a new class of potent antitubercular agents inhibiting DprE1” (Eur J Med Chem, 2023) come the findings set out here.

The subject of test [1] is Mycobacterium tuberculosis. The test can be described thus: Antitubercular activity against Mycobacterium tuberculosis CNCTC My 331/88 (H37Rv) infected in MONO-MAC-6 cells assessed as reduction in colony forming unit growth at 25 uM measured after 48 hrs of incubation by MTT based ELISA relative to control. In kind it is functional. Also noted: scale not given: the % may be the effect or the level left. (An ELISA detects its analyte on a solid surface through an enzyme-linked reagent.)

In test [2] the test system is Mycobacterium tuberculosis. The test can be described thus: Antitubercular activity against Mycobacterium tuberculosis CNCTC My 331/88 (H37Rv) infected in MONO-MAC-6 cells assessed as inhibition of bacterial growth measured after 48 hrs of incubation by MTT based ELISA. The format is functional, organism-based. Particulars: MONO-MAC-6, 48 h. In a few lines:
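MonoMac6 cells in RPMI-1640 with 10% FBS, 2 mM glutamine and gentamicin, seeded at 6.5 × 10³ cells/well the day before. Treated 48 h at 2.56 × 10⁻³–250 μM in incomplete medium with 1% DMSO. Read by MTT (3.5 h), formazan in DMSO, absorbance at 540/620 nm. IC50 from dose-response curves.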

Each structure is given as a SMILES string. Where only a bound is given, the exact number is not on record here.

In general, IC50 refers to the concentration needed to halve the response being measured. With `CCNc1nc(N2CCOCC2)nc2ncn(Cc3ccc4ccccc4c3)c12`, in test [1], the Activity result is on record as “>=80%”. In test [2], the IC50 worked out at 57 µM.
